Experimental data: ChEMBL document CHEMBL1142496, “Studies on enzyme-cleavable dialkoxymethyl-cyclosaligenyl-2',3'-dideoxy-2',3'-didehydrothymidine monophosphates” (J Med Chem, 2008)

Key:
[1] = Stability in RPMI-1640 medium containing 10% heat inactivated fetal calf serum at pH 7.6 assessed as hydrolysis half life; format: physicochemical; details: cattle, RPMI-1640 medium with 10% heat-inactivated fetal calf serum
How it was run: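 Stability in RPMI-1640 culture medium with 10% fetal calf serum heat-inactivated for 30 min at 56 °C (pH 7.6). Handled like the cell-extract incubations, with medium in place of extract; triester half-life and formyl-product formation followed by HPLC.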

[2] = Cytostatic activity against human wild type CEM/0 cellss; format: cell-based, CCRF-CEM; details: wild-type CEM/0 cells
How it was run: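 Cytostatic activity on T-lymphocyte CEM cultures, reported as the 50% cytostatic concentration.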

[3] = system: Human immunodeficiency virus 2; experiment: Antiviral activity against HIV2 in thymidine kinase deficient human CEM/TK- cellss; format: functional, organism-based; details: Human immunodeficiency virus 2, CEM-TK(-)
How it was run: (§1)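 Anti-HIV assay in T-lymphocytes: wild-type CEM/0 cells infected with HIV-1 or HIV-2, and thymidine kinase-deficient CEM/TK⁻ cells infected with HIV-2. Cells grown in RPMI-1640 with 10% heat-inactivated fetal calf serum. Read-out is the 50% effective concentration, given as the mean of two to three independent experiments.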

[4] = system: Human immunodeficiency virus 2; experiment: Antiviral activity against HIV2 in human wild type CEM/0 cellss; format: functional, organism-based; details: Human immunodeficiency virus 2, CCRF-CEM; how it was run: as §1
[5] = system: Human immunodeficiency virus 1; experiment: Antiviral activity against HIV1 in human wild type CEM/0 cellss; format: functional, organism-based; details: Human immunodeficiency virus 1, CCRF-CEM; how it was run: as §1
[6] = Stability in aqueous 25 mM phosphate buffer at pH 7.6 assessed as hydrolysis half life; format: physicochemical
How it was run: (§2)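 Chemical stability in aqueous 25 mM phosphate buffer at pH 7.3 or 7.6. Triester cleavage followed by HPLC; half-life refers to disappearance of the intact triester.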

[7] = Stability in aqueous 25 mM phosphate buffer at pH 7.3 assessed as hydrolysis half life; format: physicochemical; how it was run: as §2
[8] = Stability in human CEM cells extracts at pH 6.9 assessed as hydrolysis half life; format: ADME, CCRF-CEM; details: CEM cell extracts
How it was run: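 Enzymatic stability assay: triesters incubated in CEM cell extracts (pH 6.9) over varied incubation times. Acetic acid was not used to stop the reaction for acid-sensitive compounds. Samples analysed by HPLC to give the half-life of triester cleavage.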

[9] = system: Human immunodeficiency virus; experiment: Antiviral activity against HIV; format: functional, organism-based; details: Human immunodeficiency virus 1; how it was run: as §1

Structure (SMILES)	half-life [1] [h]	CC50 [2] [nM]	EC50 [3] [nM]	EC50 [4] [nM]	EC50 [5] [nM]	half-life [6] [h]	half-life [7] [h]	half-life [8] [h]	EC50 [9] [nM]
CC(=O)OC(OC(C)=O)c1cc(C)c2c(c1)COP(=O)(OC[C@@H]1C=C[C@H](n3cc(C)c(=O)[nH]c3=O)O1)O2 (stereo not given in full)	1.5	44000	6300	700	500	1.9			
Cc1cc(C(OC(=O)C(C)C)OC(=O)C(C)C)cc2c1OP(=O)(OC[C@@H]1C=C[C@H](n3cc(C)c(=O)[nH]c3=O)O1)OC2 (stereo not given in full)	1.6	20000	> 10000	950	1600	1.1	1.3	0.5	
Cc1cc(C=O)cc2c1OP(=O)(OC[C@@H]1C=C[C@H](n3cc(C)c(=O)[nH]c3=O)O1)OC2 (stereo not given in full)	0.7	82000	4500	1270	450	0.35			
Cc1cn([C@H]2C=C[C@@H](CO[P@]3(=O)OCc4cc(C(OC(=O)C(C)C)OC(=O)C(C)C)cc(C(C)(C)C)c4O3)O2)c(=O)[nH]c1=O	5.7	14000	1400	850	720	2.5	3.3	1	
CC(=O)OC(OC(C)=O)c1cc2c(c(C(C)(C)C)c1)OP(=O)(OC[C@@H]1C=C[C@H](n3cc(C)c(=O)[nH]c3=O)O1)OC2 (stereo not given in full)	2.8	19000	780	800	650	2.6	7.9	0.15	
Cc1cn([C@H]2C=C[C@@H](CO[P@@]3(=O)OCc4cc(C(OC(=O)C(C)C)OC(=O)C(C)C)cc(C(C)(C)C)c4O3)O2)c(=O)[nH]c1=O	4.5	40000	3600	1900	890	2.9	3.8	0.8	
Cc1cccc2c1OP(=O)(OC[C@@H]1C=C[C@H](n3cc(C)c(=O)[nH]c3=O)O1)OC2 (stereo not given in full)									100
CC(=O)OC(OC(C)=O)c1cc(C)cc2c1OP(=O)(OC[C@@H]1C=C[C@H](n3cc(C)c(=O)[nH]c3=O)O1)OC2 (stereo not given in full)	1.5	19000	6500	1000	520	1.1	3.2	0.25	
Cc1cn([C@H]2C=C[C@@H](COP3(=O)OCc4cc(C(C)(C)C)ccc4O3)O2)c(=O)[nH]c1=O (stereo not given in full)							7.2		
CC(=O)OC(OC(C)=O)c1cc2c(c(C(C)(C)C)c1)O[P@@](=O)(OC[C@@H]1C=C[C@H](n3cc(C)c(=O)[nH]c3=O)O1)OC2	2.8	51000	3900	840	1100	2.4	8.3	0.15	
Cc1cn([C@H]2C=C[C@@H](COP3(=O)OCc4cc(C(OC(=O)C(C)C)OC(=O)C(C)C)cc(C(C)(C)C)c4O3)O2)c(=O)[nH]c1=O (stereo not given in full)	5.9	20000	2400	2000	530	2.7	3.5	1	
Cc1cc(C=O)c2c(c1)COP(=O)(OC[C@@H]1C=C[C@H](n3cc(C)c(=O)[nH]c3=O)O1)O2 (stereo not given in full)	0.3	29000	29000	1400	3600	0.3	0.25		
CC(=O)OC(OC(C)=O)c1cc(C(C)(C)C)cc2c1OP(=O)(OC[C@@H]1C=C[C@H](n3cc(C)c(=O)[nH]c3=O)O1)OC2 (stereo not given in full)	1.9	7900	7300	1000	720	1.2	3.7	< 0.1	
Cc1cn([C@H]2C=C[C@@H](CO[P@]3(=O)OCc4cc(C=O)cc(C(C)(C)C)c4O3)O2)c(=O)[nH]c1=O	1.7	27000	2600	690	160	1.3	1.3		
Cc1cn([C@H]2C=C[C@@H](CO[P@@]3(=O)OCc4cc(C=O)cc(C(C)(C)C)c4O3)O2)c(=O)[nH]c1=O	1.6	41000	10000	1400	810	0.3	1		
Cc1cn([C@H]2C=C[C@@H](COP3(=O)OCc4cc(C(C)(C)C)cc(C=O)c4O3)O2)c(=O)[nH]c1=O (stereo not given in full)	0.3	8800	5100	1000	990	0.1	0.25		
Cc1cn([C@H]2C=C[C@@H](COP3(=O)OCc4cc(C=O)cc(C(C)(C)C)c4O3)O2)c(=O)[nH]c1=O (stereo not given in full)	1.5	33000	15000	1000	390	1.1	1		
CC(=O)OC(OC(C)=O)c1cc2c(c(C(C)(C)C)c1)O[P@](=O)(OC[C@@H]1C=C[C@H](n3cc(C)c(=O)[nH]c3=O)O1)OC2	2.9	17000	290	750	540	2.7	7.9	0.3	
Cc1cn([C@H]2C=C[C@@H](CO)O2)c(=O)[nH]c1=O [STAVUDINE]		182000	62000	1900	860				
